In paper PMC6982536 (Nature chemical biology, 2019):

Legend:
FKBP/FRB = details: read-out: EC50 (published value); cited from earlier work
NarX/NarL = assay type: cell-based
How it was run: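 HEK293 (37 °C, 5% CO2, DMEM) seeded at 50 000 cells/well 24 h before Lipofectamine 2000 transfection with 400 ng DNA, including NarL and a NarL-inducible Cerulean reporter. After 4 h, medium was replaced with fresh medium ± ligand. At 48 h, cells were Accutase-detached for flow cytometry. Total intensity (mean Cerulean of reporter-positive cells × positive fraction) was normalised to mCherry transfection-control total intensity.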

FKBP/FRB^T2098L = FKBP/FRB^T2098L (Homo sapiens, UniProt P42345+P62942, T2098L); assay type: cell-based; details: high ligand concentration, Fig. 3a conditions 11 and 12
FKBP/FRB^T2098L, sequence (P62942 whole entry): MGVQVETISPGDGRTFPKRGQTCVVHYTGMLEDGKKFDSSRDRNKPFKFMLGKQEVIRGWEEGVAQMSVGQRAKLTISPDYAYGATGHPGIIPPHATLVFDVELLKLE
FKBP/FRB^T2098L, sequence (P42345 2012-2144 T2098L limits assumed): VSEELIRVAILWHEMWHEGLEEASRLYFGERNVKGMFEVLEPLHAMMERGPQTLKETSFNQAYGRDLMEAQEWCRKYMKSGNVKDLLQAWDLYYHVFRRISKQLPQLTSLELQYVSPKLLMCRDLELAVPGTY

CMV promoter = test: iRFP expression from the CMV promoter in HEK cells with ligand; assay type: cell-based; details: 1µM of procaterol or 2 µM of epinephrine vs DMEM
How it was run: (§1)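 HEK293 cultured at 37 °C, 5% CO2 in DMEM were seeded at 50 000 cells/well 24 h before transfection. Transfection used 400 ng reporter-containing DNA with Lipofectamine 2000 (3.75 µl per 1 µg DNA). Four hours later, medium was swapped for fresh medium with or without ligand.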

EF1α promoter = test: iRFP expression from the EF1α promoter in HEK cells with ligand; assay type: cell-based; details: 1µM of procaterol or 2 µM of epinephrine vs DMEM
How it was run: as §1

[1] = molecular target: β2AR^∆C::V2R^∆N::H^mut / β-arrestin::N^mut (Homo sapiens, UniProt P07550); test: GPCR/β-arrestin interaction rewired via TCS; assay type: cell-based

dynamic range of ligand-induced signaling (FKBP/FRB^T2098L)	EC50 [1] [nM]	Structure (SMILES)	EC50 (FKBP/FRB) [nM]	effect on wild-type NarX/NarL signaling (NarX/NarL; A/C, Fig. 3a conditions 2 and 3)	induction of the CMV promoter (CMV promoter)	effect on EF1α promoter (EF1α promoter)	effect on signaling via NarX/NarL system (NarX/NarL; procaterol, Fig. 4b conditions 2 and 3)
above 3 orders of magnitude		CO[C@H]1[C@@H](O)[C@H](C)C[C@H](C)/C=C/C=C/C=C(\C)[C@@H](c2c[nH]c3c(C)cccc23)C[C@@H]2CC[C@@H](C)[C@@](O)(O2)C(=O)C(=O)N2CCCC[C@H]2C(=O)O[C@H]([C@H](C)C[C@@H]2CC[C@@H](O)[C@H](OC)C2)C[C@H](O)[C@H](C)/C=C(\C)[C@H]1O [A/C, C16-(S)-7-methylindolerapamycin]	10	did not affect			
		CNC[C@H](O)c1ccc(O)c(O)c1 [Epinephrine]			factor of two	not affected	
	5	CCC(NC(C)C)C(O)c1ccc(O)c2[nH]c(=O)ccc12 (stereo not drawn) [Procaterol]			factor of two	not affected	did not affect
